From ChEMBL document CHEMBL3611973, “Synthesis and biological evaluation of a novel betulinic acid derivative as an inducer of apoptosis in human colon carcinoma cells (HT-29)” (Eur J Med Chem, 2015)
Activity calls are given as the source filed them. The rule behind the calls is not given here.

Assays:
[1] = system: HT-29; experiment: Induction of apoptosis in human HT-29 cells assessed as loss of mitochondrial membrane potential using JC-1 dye at IC50 after 48 hrs by flow cytometry (reference value: 1.75%); assay type: functional
[2] = system: HT-29; experiment: Cytotoxicity against human HT-29 cells assessed as cell viability after 48 hrs by MTT assay in presence of NAC; assay type: functional, cell-based; conditions: HT-29, 48 h
How it was run: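 HT-29 cells pre-incubated with 2.5 mM N-acetyl cysteine for 3 h, then exposed to compound and assayed for viability by MTT.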

[3] = system: HT-29; experiment: Induction of apoptosis in human HT-29 cells assessed as early apoptotic cells using annexin V-FITC/propidium iodide staining at IC50 after 48 hrs by flow cytometry (reference value: 0.1%); assay type: functional
[4] = system: HT-29; experiment: Induction of apoptosis in human HT-29 cells assessed as late apoptotic cells using annexin V-FITC/propidium iodide staining at IC50 after 24 hrs by flow cytometry (reference value: 0.0%); assay type: functional
[5] = system: HT-29; experiment: Induction of apoptosis in human HT-29 cells assessed as late apoptotic cells using annexin V-FITC/propidium iodide staining at IC50 after 12 hrs by flow cytometry (reference value: 0.0%); assay type: functional
[6] = system: HT-29; experiment: Induction of apoptosis in human HT-29 cells assessed as reduction in Bcl2/Bax ratio at IC50 after 12 to 48 hrs by Western blotting; assay type: functional, cell-based
[7] = system: HT-29; experiment: Induction of apoptosis in human HT-29 cells assessed as loss of mitochondrial membrane potential using JC-1 dye at IC50 after 12 hrs by flow cytometry (reference value: 1.75%); assay type: functional
[8] = system: HepG2; experiment: Cytotoxic activity against human HepG2 cells assessed as cell growth inhibition after 48 hrs by MTT assay; assay type: functional, cell-based; conditions: HepG2, 48 h
How it was run: (§1)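 Log-phase cells (1.25-2.5×10^4/100 µl; RPMI 1640, HepG2 in high-glucose DMEM, 10% FBS) given compound in DMSO (final <0.1%), 0-50 µM, 48 h, 37 °C, 5% CO2. MTT 4 h, DMSO solubilization, OD 540 nm minus background; viability relative to untreated; IC50 by graphical extrapolation, ≥3 experiments in duplicate.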

[9] = system: PBMC; experiment: Cytotoxic activity against human PBMC cells assessed as cell growth inhibition after 48 hrs by MTT assay; assay type: cell-based; how it was run: as §1
[10] = system: HT-29; experiment: Induction of apoptosis in human HT-29 cells assessed as increase in caspase-9 activity at IC50 after 48 hrs by colorimetric assay; assay type: functional, cell-based
[11] = system: Calf thymus DNA; experiment: Binding affinity to calf thymus DNA assessed as conformational change at 50 uM after 2 hrs by circular dichroism analysis; assay type: nucleic-acid assay; conditions: Bos taurus
How it was run: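 CT-DNA (500 μg/mL) incubated alone or with 50 μM compound for 2 h at 37 °C in 50 mM Tris-HCl/NaCl buffer; CD spectra recorded for conformation, with the positive band at 275 nm and the negative band at 245 nm (B-form) monitored.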

[12] = system: Jurkat; experiment: Cytotoxic activity against human Jurkat cells assessed as cell growth inhibition after 48 hrs by MTT assay; assay type: functional, cell-based; how it was run: as §1
[13] = system: HT-29; experiment: Cytotoxic activity against human HT-29 cells assessed as cell growth inhibition after 48 hrs by MTT assay; assay type: functional, cell-based; conditions: HT-29, 48 h; how it was run: as §1
[14] = system: HT-29; experiment: Induction of apoptosis in human HT-29 cells assessed as membrane blebbing using Hoechst 33258 dye at IC50 after 48 hrs by confocal microscopic analysis; assay type: functional, cell-based
How it was run: (§2)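 HT-29 (2.5×10^5 cells/ml) treated 48 h at 37 °C, 5% CO2, washed, fixed in 4% paraformaldehyde (4 °C, 30 min), stained with Hoechst 33258 (5 µg/ml final, 37 °C, 30 min, dark), mounted in 50% glycerol on poly-L-lysine slides; confocal imaging at 100×.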

[15] = system: HT-29; experiment: Induction of apoptosis in human HT-29 cells assessed as late apoptotic cells using annexin V-FITC/propidium iodide staining at IC50 after 48 hrs by flow cytometry (reference value: 0.0%); assay type: functional
[16] = system: HT-29; experiment: Induction of apoptosis in human HT-29 cells assessed as late apoptotic cells using annexin V-FITC/propidium iodide staining at IC50 by flow cytometry; assay type: functional, cell-based; conditions: TDE = time-dependent effect
[17] = system: HT-29; experiment: Induction of apoptosis in human HT-29 cells assessed as cleavage of PARP at IC50 after 24 to 48 hrs by Western blotting; assay type: functional, cell-based
[18] = system: HT-29; experiment: Induction of apoptosis in human HT-29 cells assessed as chromatin condensation using Hoechst 33258 dye at IC50 after 48 hrs by confocal microscopic analysis; assay type: functional, cell-based; how it was run: as §2
[19] = system: HT-29; experiment: Induction of apoptosis in human HT-29 cells assessed as increase in caspase-3 activity at IC50 after 48 hrs by colorimetric assay; assay type: functional, cell-based
[20] = system: HT-29; experiment: Induction of apoptosis in human HT-29 cells assessed as apoptotic bodies using Hoechst 33258 dye at IC50 after 48 hrs by confocal microscopic analysis; assay type: functional, cell-based; how it was run: as §2
[21] = system: HT-29; experiment: Induction of apoptosis in human HT-29 cells assessed as ROS generation measured up to 15 mins by FACS analysis; assay type: functional, cell-based
How it was run: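 HT-29 (2.5×10^5/ml) exposed 0-2 h, washed, loaded with CM-H2DCFDA (5 μM in PBS) 30 min at 37 °C in the dark. DCF read by flow cytometry (ex 488/em 530 nm) on FSC/SSC-gated viable cells; mean fluorescence intensity, three independent experiments.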

[22] = system: HT-29; experiment: Induction of apoptosis in human HT-29 cells assessed as increase in caspase-8 activity at IC50 after 48 hrs by colorimetric assay; assay type: functional, cell-based
[23] = system: U-937; experiment: Cytotoxic activity against human U937 cells assessed as cell growth inhibition after 48 hrs by MTT assay; assay type: functional, cell-based; conditions: U-937, 48 h; how it was run: as §1
[24] = system: Calf thymus DNA; experiment: Binding affinity to calf thymus DNA up to 2 hrs by absorption spectroscopy analysis; assay type: nucleic-acid assay; conditions: Bos taurus
How it was run: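 Compound stock in 60% ethanol/50 mM Tris-HCl/NaCl (pH 7.5), diluted in buffer, actual concentration set by molar extinction coefficient. CT-DNA held at 50 μg/ml (legend: 100 μg/mL) with varied compound, 37 °C, 2 h; UV-vis scanned 200-400 nm. θ from 260 nm absorbance; Kb as the reciprocal of ligand concentration at half-saturation of the isotherm.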

[25] = system: HT-29; experiment: Induction of apoptosis in human HT-29 cells assessed as loss of mitochondrial membrane potential using JC-1 dye at IC50 after 24 hrs by flow cytometry (reference value: 1.75%); assay type: functional
[26] = system: HT-29; experiment: Induction of apoptosis in human HT-29 cells assessed as early apoptotic cells using annexin V-FITC/propidium iodide staining at IC50 by flow cytometry; assay type: functional, cell-based; conditions: TDE = time-dependent effect
[27] = system: MCF7; experiment: Cytotoxic activity against human MCF7 cells assessed as cell growth inhibition after 48 hrs by MTT assay; assay type: functional, cell-based; conditions: MCF7, 48 h; how it was run: as §1
[28] = system: HT-29; experiment: Induction of apoptosis in human HT-29 cells assessed as early apoptotic cells using annexin V-FITC/propidium iodide staining at IC50 after 24 hrs by flow cytometry (reference value: 0.1%); assay type: functional
[29] = system: HT-29; experiment: Induction of apoptosis in human HT-29 cells assessed as early apoptotic cells using annexin V-FITC/propidium iodide staining at IC50 after 12 hrs by flow cytometry (reference value: 0.1%); assay type: functional
[30] = system: HT-29; experiment: Induction of apoptosis in human HT-29 cells assessed as fragmentation using Hoechst 33258 dye at IC50 after 48 hrs by confocal microscopic analysis; assay type: functional, cell-based; how it was run: as §2

`C=C(C)[C@@H]1CC[C@]2(C(=O)O)CC[C@]3(C)[C@H](CC[C@@H]4[C@@]5(C)CC[C@H](OC(=O)Cn6cc(CO)nn6)C(C)(C)[C@@H]5CC[C@]43C)[C@@H]12` was tested, and the Activity [1] was 51.4%, the IC50 [2] was 30.4 µM and the Activity [3] was 25.2%. The Activity [4] was 3.2%, the Activity [5] was 2% and the Activity [6] was “Active”. For the same compound, the Activity [7] was 16.5%, the IC50 [8] was > 50 µM and the IC50 [9] was > 50 µM. The Activity [10] was “Active”, the Activity [11] was “inactive” and the IC50 [12] was 41.4 µM. The IC50 [13] was 14.9 µM, the Activity [14] was “Active” and the Activity [15] was 4.6%. The Activity [16] was “tde”, the Activity [17] was “Active” and the Activity [18] was “Active”. The Activity [19] was “Active”, the Activity [20] was “Active” and the Activity [21] was “Active”. The Activity [22] was “inactive”, the IC50 [23] was > 50 µM and the K [24] was 8.38 ×10⁴ /M. The Activity [25] was 30.5%, the Activity [26] was “tde” and the IC50 [27] was > 50 µM. The Activity [28] was 17.1%, the Activity [29] was 14.1% and the Activity [30] was “Active”.
In the case of `C=C(C)[C@@H]1CC[C@]2(C(=O)O)CC[C@]3(C)[C@H](CC[C@@H]4[C@@]5(C)CC[C@H](OC(=O)Cn6cc(-c7ccc8[nH]ccc8c7)nn6)C(C)(C)[C@@H]5CC[C@]43C)[C@@H]12`, the IC50 [8] is reported as > 50 µM, the IC50 [12] is reported as > 50 µM and the IC50 [13] is reported as > 50 µM. For the same compound, the IC50 [23] was > 50 µM and the IC50 [27] was > 50 µM.
With `C=C(C)[C@@H]1CC[C@]2(C(=O)O)CC[C@]3(C)[C@H](CC[C@@H]4[C@@]5(C)CC[C@H](OC(=O)Cn6cc(-c7ccc(C(=O)OCC)cc7)nn6)C(C)(C)[C@@H]5CC[C@]43C)[C@@H]12` the IC50 [8] was > 50 µM, the IC50 [12] was > 50 µM and the IC50 [13] was > 50 µM. The IC50 [23] was 40.1 µM and the IC50 [27] was > 50 µM.
For `C=C(C)[C@@H]1CC[C@]2(C(=O)O)CC[C@]3(C)[C@H](CC[C@@H]4[C@@]5(C)CC[C@H](OC(=O)Cn6cc(CO[C@@H]7[C@H]8OC(C)(C)O[C@H]8O[C@@H]7[C@H](O)CO)nn6)C(C)(C)[C@@H]5CC[C@]43C)[C@@H]12`, the IC50 [8] was > 50 µM, the IC50 [12] was > 50 µM and the IC50 [13] was > 50 µM. For the same compound, the IC50 [23] was > 50 µM and the IC50 [27] was > 50 µM.
For `C=C(C)[C@@H]1CC[C@]2(C(=O)O)CC[C@]3(C)[C@H](CC[C@@H]4[C@@]5(C)CC[C@H](OC(=O)Cn6cc(CCCC)nn6)C(C)(C)[C@@H]5CC[C@]43C)[C@@H]12`, the IC50 [8] was 49.8 µM, the IC50 [12] was > 50 µM and the IC50 [13] was > 50 µM. The IC50 [23] was > 50 µM and the IC50 [27] was > 50 µM.
`C=C(C)[C@@H]1CC[C@]2(C(=O)O)CC[C@]3(C)[C@H](CC[C@@H]4[C@@]5(C)CC[C@H](OC(=O)Cn6cc(-c7cnc(OC)nc7OC)nn6)C(C)(C)[C@@H]5CC[C@]43C)[C@@H]12` was tested, and the IC50 [8] was > 50 µM, the IC50 [9] was > 50 µM and the IC50 [12] was > 50 µM. For the same compound, the IC50 [13] was 39.8 µM, the IC50 [23] was 41.9 µM and the IC50 [27] was 44.7 µM.
